Active and inactive are the calls of the source. No cut-off for these calls is given here.

In experiment [1] the target is Acetylcholinesterase (Electrophorus electricus, UniProt O42275). Kind of experiment: Inhibition of electric eel AChE incubated for 15 mins by Ellman's method. The method, boiled down: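 Colorimetric kit assay with Electrophorus electricus AChE. Compound is incubated with enzyme for 15 min. Assay buffer containing AChE substrate and DTNB is then added, and absorbance is read at 0 and 15 min.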
Chain of Acetylcholinesterase (O42275 whole entry): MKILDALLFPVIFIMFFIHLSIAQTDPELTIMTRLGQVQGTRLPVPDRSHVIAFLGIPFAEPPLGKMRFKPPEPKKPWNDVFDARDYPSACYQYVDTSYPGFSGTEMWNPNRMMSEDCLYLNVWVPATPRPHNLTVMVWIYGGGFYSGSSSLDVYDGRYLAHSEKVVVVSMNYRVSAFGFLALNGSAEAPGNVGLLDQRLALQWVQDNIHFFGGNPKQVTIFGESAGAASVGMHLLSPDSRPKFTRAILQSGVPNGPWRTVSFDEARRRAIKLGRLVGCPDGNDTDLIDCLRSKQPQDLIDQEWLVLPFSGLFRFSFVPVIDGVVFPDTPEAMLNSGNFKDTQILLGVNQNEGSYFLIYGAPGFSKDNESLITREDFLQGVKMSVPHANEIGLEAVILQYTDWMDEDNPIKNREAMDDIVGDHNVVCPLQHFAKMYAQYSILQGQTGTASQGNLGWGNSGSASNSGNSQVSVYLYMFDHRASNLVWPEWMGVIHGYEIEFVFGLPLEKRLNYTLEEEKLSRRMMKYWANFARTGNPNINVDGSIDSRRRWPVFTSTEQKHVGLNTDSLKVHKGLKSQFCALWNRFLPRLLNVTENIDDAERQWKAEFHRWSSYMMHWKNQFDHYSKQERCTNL
(Ellman's reagent forms a yellow product with free thiols.)

The target in experiment [2] is Cholinesterase (Equus caballus) (UniProt P81908). Briefly: Inhibition of equine serum BChE at 50 uM using S-butyrylthiocholine iodide as substrate incubated for 15 mins by Ellman's method relative to control. The method, boiled down:
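Same colorimetric kit with equine serum butyrylcholinesterase and S-butyrylthiocholine iodide substrate plus DTNB. Compound is preincubated with enzyme for 15 min. Absorbance is read at 0 and 15 min after substrate addition. Sample tested at 50 μM.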

Experiment [3] has as its target Acetylcholinesterase (Electrophorus electricus) (UniProt O42275). Kind of experiment: Inhibition of electric eel AChE at 50 uM incubated for 15 mins by Ellman's method relative to control. The method, boiled down: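 Colorimetric kit assay with Electrophorus electricus AChE. Compound is incubated with enzyme for 15 min. Assay buffer containing AChE substrate and DTNB is then added, and absorbance is read at 0 and 15 min. Single-point screen at 50 μM; IC50 also determined.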

For experiment [4], the species on record is Danio rerio. Kind of experiment: Induction of paralysis in AB/TU zebra fish at 100 uM treated at 7 hpf and measured after 72 hrs. The format is functional, organism-based. The method, boiled down: (§1)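 Embryos exposed from 7 h postfertilization and scored for paralysis at 72 hpf. Value is the lowest concentration giving paralysis; […]. Pure compounds come from 10 mM DMSO stocks, with further dilutions made in DMSO.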

Experiment [5] is filed under the species Danio rerio. Briefly: Induction of paralysis in AB/TU zebra fish at 10 uM treated at 7 hpf and measured after 72 hrs. The format is functional, organism-based. The method, boiled down:
as §1

The species entered for experiment [6] is Danio rerio. Kind of experiment: Induction of paralysis in AB/TU zebra fish at 50 uM treated at 7 hpf and measured after 72 hrs. The format is functional, organism-based. A digest of the protocol:
as §1

For experiment [7], the species on record is Danio rerio. Kind of experiment: Induction of paralysis in AB/TU zebra fish at 5 uM treated at 7 hpf and measured after 72 hrs. The format is functional, organism-based. The method, boiled down: as §1
Experiment [8] is filed under the species Danio rerio. Kind of experiment: Induction of paralysis in AB/TU zebra fish at 1 uM treated at 7 hpf and measured after 72 hrs. The format is functional, organism-based. A digest of the protocol:
as §1

Chain of Acetylcholinesterase (Electrophorus electricus) (O42275 24-633 limits assumed): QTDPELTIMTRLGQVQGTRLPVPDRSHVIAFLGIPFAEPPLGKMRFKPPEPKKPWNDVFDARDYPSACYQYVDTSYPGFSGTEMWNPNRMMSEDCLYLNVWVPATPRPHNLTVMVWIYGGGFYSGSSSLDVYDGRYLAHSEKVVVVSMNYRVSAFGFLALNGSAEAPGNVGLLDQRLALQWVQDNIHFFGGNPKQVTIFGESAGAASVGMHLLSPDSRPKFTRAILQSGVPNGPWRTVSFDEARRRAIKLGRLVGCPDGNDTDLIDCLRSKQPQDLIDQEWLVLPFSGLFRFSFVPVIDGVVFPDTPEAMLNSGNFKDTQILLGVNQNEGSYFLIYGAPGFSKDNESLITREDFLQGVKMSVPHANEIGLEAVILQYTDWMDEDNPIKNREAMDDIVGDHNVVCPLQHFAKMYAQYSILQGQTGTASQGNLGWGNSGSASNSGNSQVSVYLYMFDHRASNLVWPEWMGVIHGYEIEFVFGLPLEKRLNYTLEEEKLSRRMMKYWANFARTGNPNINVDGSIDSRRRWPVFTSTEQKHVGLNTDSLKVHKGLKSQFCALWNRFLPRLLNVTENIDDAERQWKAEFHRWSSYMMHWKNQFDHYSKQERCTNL
Chain of Cholinesterase (Equus caballus) (P81908 whole entry): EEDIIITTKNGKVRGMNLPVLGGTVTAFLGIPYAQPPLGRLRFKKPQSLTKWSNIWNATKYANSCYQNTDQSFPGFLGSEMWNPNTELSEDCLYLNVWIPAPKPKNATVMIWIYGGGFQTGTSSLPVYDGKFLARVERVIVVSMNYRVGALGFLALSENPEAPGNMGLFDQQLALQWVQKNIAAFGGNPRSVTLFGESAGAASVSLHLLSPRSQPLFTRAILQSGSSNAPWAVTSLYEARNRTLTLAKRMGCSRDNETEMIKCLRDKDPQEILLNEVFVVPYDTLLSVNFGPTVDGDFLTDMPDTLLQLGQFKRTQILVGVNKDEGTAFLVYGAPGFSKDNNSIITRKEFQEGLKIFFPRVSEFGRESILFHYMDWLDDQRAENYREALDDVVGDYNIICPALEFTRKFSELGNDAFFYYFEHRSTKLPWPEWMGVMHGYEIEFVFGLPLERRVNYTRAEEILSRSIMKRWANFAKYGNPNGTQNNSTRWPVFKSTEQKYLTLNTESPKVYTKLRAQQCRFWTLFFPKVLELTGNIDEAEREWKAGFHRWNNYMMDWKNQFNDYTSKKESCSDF

As usually defined, the IC50 is the concentration needed to halve the response being measured. A lower IC50 goes with inhibition by little substance. The term inhibition denotes the percentage by which the read-out fell short of the control. A high value points to strong suppression. In the case of `CC(C)NP(=O)(NC(C)C)OP(=O)(NC(C)C)NC(C)C` [TETRAISOPROPYL PYROPHOSPHORAMIDE], the IC50 in experiment [1] is greater than 100 µM. Also, the inhibition in experiment [2] amounted to 15.1%; in experiment [3] it was 1.3%. Also, the outcome in experiment [4] was inactive.
As to `COc1ccc(-c2cc3c(c(=O)o2)C[C@]2(O)[C@@]4(C)CC[C@@H](OC(C)=O)C(C)(C)[C@]4(O)CC[C@@]2(C)O3)cc1`, the inhibition in experiment [2] worked out at 4.7%; in experiment [3] it was 60.1%. In experiment [5], the result was Active.
As to `COc1ccc(-c2cc(O)c(C/C=C(\C)CC/C=C(\C)CCC=C(C)C)c(=O)o2)cc1`, in experiment [1], the IC50 is greater than 100 µM. Further, the values for the inhibition in experiment [2] and in experiment [3] were 0% and 4.3%, respectively. The result in experiment [6] was Active.
Turning to `COc1ccc(-c2cc3c(c(=O)o2)C[C@@H]2[C@@]4(C)CCC(=O)C(C)(C)[C@@H]4CC[C@@]2(C)O3)cc1`, in experiment [1], the IC50 is greater than 100 µM. Also, the results for the inhibition in experiment [2] and in experiment [3] were 11.6% and 26.9%, respectively. In addition, the result in experiment [7] was Active.
In the case of `COc1ccc(-c2cc3c(c(=O)o2)C[C@]2(O)[C@@]4(C)CC[C@@H](O)C(C)(C)[C@]4(O)CC[C@@]2(C)O3)cc1`, the figures for the inhibition in experiment [2] and in experiment [3] were 0% and 83.4%, respectively. Besides, in experiment [4], the outcome was inactive.
Regarding `COc1ccc(-c2cc3c(c(=O)o2)C[C@]2(O)[C@@]4(C)[C@H](O)C[C@@H](O)C(C)(C)[C@]4(O)CC[C@@]2(C)O3)cc1`, the IC50 in experiment [1] was greater than 100 µM. Besides, the inhibition in experiment [2] was 0%; in experiment [3], 29.2%. In addition, the result in experiment [4] was inactive.
`COc1ccc(-c2cc3c(c(=O)o2)C[C@@H]2[C@@]4(C)CC[C@H](O)C(C)(C)[C@@H]4CC[C@@]2(C)O3)cc1`: the inhibition in experiment [2] stood at 4.7%; in experiment [3], 3%. Further, in experiment [4], the outcome was inactive.
As to `COP(=S)(OC)SCn1nnc2ccccc2c1=O`, the inhibition in experiment [2] is 3.3%; in experiment [3], 12.2%. Further, the outcome in experiment [8] was Active.
`COc1ccc(-c2cc(O)c(C/C=C(\C)CC/C=C(\C)CCC(O)C(C)(C)O)c(=O)o2)cc1` (stereo unspecified): the 50% inhibitory concentration (IC50) in experiment [1] was greater than 100 µM. Moreover, the inhibition in experiment [2] is 4.7%; in experiment [3] it was 34.1%. Moreover, the outcome in experiment [5] was Active.
Turning to `COc1ccc(-c2cc3c(c(=O)o2)C[C@H]2[C@@](C)(CC[C@@]4(O)C(C)(C)[C@@H](O)CC[C@]24C)O3)cc1`, the inhibition in experiment [2] worked out at 7%; in experiment [3] it was 75.4%. For the same compound, the result in experiment [4] was inactive.
The like results for `CNC(=O)Oc1ccc2c(c1)[C@]1(C)CCN(C)[C@@H]1N2C` were, in that order, 93.2%, 99.8% and “Active”.
`COc1ccc(-c2cc3c(c(=O)o2)C[C@]2(O)[C@@]4(C)CC[C@H](O)C(C)(C)[C@]4(O)CC[C@@]2(C)O3)cc1` returned an IC50 in experiment [1] of 3.9 µM. For the same compound, the inhibition in experiment [2] was 4.7%; in experiment [3], 89.4%. In addition, in experiment [6], the result was Active.
`COc1ccc(-c2cc3c(c(=O)o2)C[C@]2(O)[C@@]4(C)[C@H](O)CC(=O)C(C)(C)[C@@]4(O)CC[C@@]2(C)O3)cc1` yielded an IC50 in experiment [1] of 4.6 µM. Besides, the inhibition in experiment [2] worked out at 0%; in experiment [3], 83.6%. Besides, the outcome in experiment [4] was inactive.
The compound `COc1ccc(-c2cc3c(c(=O)o2)C[C@H]2[C@@]4(C)C=CC(=O)C(C)(C)[C@@H]4CC[C@@]2(C)O3)cc1` displayed an IC50 in experiment [1] of 66 µM. Moreover, the inhibition in experiment [2] was 0%; in experiment [3] it was 40.3%. For the same compound, the result in experiment [7] was Active.
`COc1ccc(-c2cc3c(c(=O)o2)C[C@]2(O)[C@@]4(C)CCC(=O)C(C)(C)[C@]4(O)CC[C@@]2(C)O3)cc1`: the figures for the inhibition in experiment [2] and in experiment [3] were 9.3% and 96.6%, respectively. Moreover, the outcome in experiment [4] was inactive.
In turn, `COc1ccc(-c2cc3c(c(=O)o2)C[C@H]2[C@@](C)(CC[C@@]4(O)C(C)(C)C(=O)CC[C@]24C)O3)cc1` had a concentration for half-maximal inhibition (IC50) in experiment [1] of 1.4 µM. Besides, the inhibition came to 32.6% in experiment [2] and 95.1% in experiment [3]. In addition, the outcome in experiment [7] was Active.
For the compound `COc1ccc(-c2cc3c(c(=O)o2)C[C@]2(O)[C@@]4(C)C(=O)C[C@@H](O)C(C)(C)[C@]4(O)CC[C@@]2(C)O3)cc1`, in experiment [1], the IC50 came out at 0.191 µM. The values for the inhibition in experiment [2] and in experiment [3] were 0% and 98%, respectively. Moreover, in experiment [8], the outcome was Active.
